Experimental data: ChEMBL document CHEMBL1148948, “Biotransformation of nobiletin by Aspergillus niger and the antimutagenic activity of a metabolite, 4'-hydroxy-5,6,7,8,3'-pentamethoxyflavone” (2004)
The source made the active and inactive calls.

Assays:
Type in all cases: functional, organism-based
Details in all cases: Salmonella enterica subsp. enterica serovar Typhimurium
Salmonella typhimurium [1] = experiment: Antimutagenic activity in Salmonella Typhimurium TA1535 carrying pSK1002 containing umuC'-lacZ fused gene assessed as suppression of MeIQ-induced SOS response to alteration in DNA synthesis measured by beta-galactosidase activity by Umu test
Summary of the method: (§1)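 S. typhimurium TA1535/pSK1002 (umuC′-′lacZ fusion on the plasmid). The overnight culture was diluted 50-fold in fresh TGA medium and grown at 37 °C to A600 0.25-0.30. SOS induction was read as β-galactosidase activity in Miller units. The S9 mix used rat liver S9 (phenobarbital/5,6-benzoflavone-pretreated males) with G-6-P, NADH and NADPH cofactors.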

Salmonella typhimurium [2] = experiment: Antimutagenic activity in Salmonella Typhimurium TA1535 carrying pSK1002 containing umuC'-lacZ fused gene assessed as suppression of Trp-P-1-induced SOS response to alteration in DNA synthesis measured by beta-galactosidase activity by Umu test; summary of the method: as §1
Salmonella typhimurium [3] = experiment: Antimutagenic activity in Salmonella Typhimurium TA1535 carrying pSK1002 containing umuC'-lacZ fused gene assessed as suppression of furyfuramide-induced SOS response to alteration in DNA synthesis measured by beta-galactosidase activity by Umu test; summary of the method: as §1
Salmonella typhimurium [4] = experiment: Antimutagenic activity in Salmonella Typhimurium TA1535 carrying pSK1002 containing umuC'-lacZ fused gene assessed as suppression of 0.1 j/M2 UV light-induced SOS response to alteration in DNA synthesis measured by beta-galactosidase activity by Umu test; summary of the method: as §1

Measured: Activity

COc1ccc(-c2cc(=O)c3c(OC)c(OC)c(OC)c(OC)c3o2)cc1OC
active: Salmonella typhimurium [1] | Salmonella typhimurium [2] | Salmonella typhimurium [3] | Salmonella typhimurium [4]
